Assay results: the array DNA melting data of Ke et al. (doi:10.1101/2024.01.08.574731)

Legend:
[1] = folding enthalpy; higher = less favourable; fluorescence melt of hairpins on a sequencing array, two-state fit; details: sodium 0.088 M
How it was run: (§1)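 With Cy3 and quencher oligos annealed, library hairpins on a sequenced MiSeq flow cell were imaged for Cy3 fluorescence in 50 mM Na-HEPES pH 8.0, 25 mM NaCl, in 2.5 °C steps up to 60 °C. Melting temperature and folding enthalpy were derived from bootstrapped two-state fits of signals normalised to pre-quench Cy3 and to control constructs. Four replicates were combined by inverse variance, with fitted temperatures raised by 9.35 °C to match UV melts.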

[2] = melting temperature; fluorescence melt of hairpins on a sequencing array, two-state fit, raised by 9.35 °C to match UV melts; details: sodium 0.088 M
How it was run: as §1

Sequence | folding enthalpy [1] [kcal/mol] | Tm [2] [°C]
GTCTTGGGAAACCGAGAC ((((.((....)).)))) | -33 | 49.9
GGACAACGAAAGTTTTCC (((.(((....))).))) | -29.2 | 41.2
GTTGAGGGAAACCCCAAC ((((.((....)).)))) | -26.1 | 43.3
GACGACCGAAAGGTAGTC (((.(((....))).))) | -38.6 | 57.7
GCGGCTGCGAAAGCACGC (((..(((....)))))) | -16.6 | 57.9
GATCAACCGAAAGGTATC (((..(((....)))))) | -12.1 | 25.6
GCGGTTGGAAACAGCTGC ((.(.((....)).).)) | -25.9 | 52.3
GGCTTCGAAAGAAGGCC ((((((....))).))) | -26.8 | 57.9
GTCAACGAAAGTTGAGAC ((((((....)))..))) | -12.2 | 43.3
GATCCACGAATGGATC ((((((....)))))) | -34.4 | 48.1
GCACGGCGAAAGCGATGC (((..((....))..))) | -18.2 | 47.2
GGCATAGGAAACCATGCC (((((.(....).))))) | -30 | 48.7
GAAAGTGGAAACATTTTC ((((.((....)).)))) | -27.4 | 32.1
GCTTTAGGAAACTAAAGC (((((((....))))))) | -39.1 | 54.4
GCGAAAGGAAACCTTCGC (((((.(....).))))) | -34.4 | 48.8
GGCTTCGAAAGAAACGCC ((((((....)))..))) | -26.1 | 43.8
GGGTTAGGAAACTAACCC (((((((....))))))) | -47.6 | 61.3
GCGGATTGCCGC ((((....)))) | -11.3 | 53.7
GACGTCGGAAACGGCGTC ((((.((....)).)))) | -46.9 | 62.3
GTTTAAGGAAACTTAAAC (((((((....))))))) | -40.6 | 46.5
GCGTGTTGACGC ((((....)))) | -23.9 | 55
GTTTTTCGAAAGAAGAAC (((.(((....))).))) | -32.5 | 37.3
GCAGAATCGAAAGATTGC (((..(((....)))))) | -21.1 | 34.6

Sequence | folding enthalpy [1] [kcal/mol] | Tm [2] [°C]
GGGTCGGGAAACTGACCC (((((.(....).))))) | -51.9 | 57.5
GAAAGACGAAAGTCATTC (((.(((....))).))) | -21.1 | 38.2
GACCCGCGAAAGCGAGTC (((.(((....))).))) | -26.7 | 55.7
GGGACCGAAAGGTGGCCC ((((((....)))..))) | -19 | 45.5
GCATGGCGAAAGCCGAGC ((..(((....)))..)) | -17.1 | 55.7
GCCGGGGGAAACCCCGAC (.(((((....))))).) | -13.2 | 51.8
GATCCGGGAAACCGGACC (.(((((....))))).) | -13.2 | 44.1
GATGGTGGAAACACTGTC ((..(((....)))..)) | -15.5 | 35.8
GCCACGCGAAAGCAGGGC (((..((....))..))) | -23.5 | 61.6
GCCTTTCGAAAGAAGGC (((.(((....)))))) | -29.1 | 50.4
GATCACTAGAGTGATC ((((((....)))))) | -40.8 | 56.4
GCTAGTCGAAAGACAGC (((.(((....)))))) | -24.8 | 52.1
GGGCTGCCGAAAGGCCCC (((..(((....)))))) | -16 | 46.2
GTTAGCGGAAACGCCAAC (((.(((....))).))) | -17.3 | 37.4
GGTATGCGAAAGCAAACC (((.(((....))).))) | -30.2 | 53
GATCAGCGACCTGATC ((((((....)))))) | -31.3 | 47.4
GCTCATACGAAAGTAAGC (((..(((....)))))) | -9.13 | 28
GATCTTTAACAAGATC ((((((....)))))) | -32.6 | 38.1
GTGTCGGGAAACCGGCAC (((.(((....))).))) | -45.1 | 60.8
GGTGTTGGAAACAGCACC ((((.((....)).)))) | -37.1 | 51.8
GATCCGGCCTCGGATC ((((((....)))))) | -42.1 | 58.7
GCGGGTGGAAACATCCGC ((((.((....)).)))) | -43 | 64
GAATCACGAAAGTGCTTC (((.(((....))).))) | -20.8 | 38.5

Sequence | folding enthalpy [1] [kcal/mol] | Tm [2] [°C]
GGCATCGAAAGATTGGCC ((((((....)))..))) | -22.2 | 44.2
GTAGAGCGAAAGCTTAC (((.(((....)))))) | -12.8 | 38.5
GTAAGCGAAAGCTACTAC ((((((....)))..))) | -14.1 | 47.5
GGTCCCGAAAGGGCGACC ((((((....)))..))) | -14.3 | 46
GGGGTCGGAAACAACCCC (((((.(....).))))) | -31.7 | 48.3
GTGTCACGAAAGTGGCAC (((.(((....))).))) | -37.1 | 67.3
GGTCCAGGAAACTGGGTC (..((((....))))..) | -15.3 | 39.5
GGATACGAAAGTAAATCC ((((((....)))..))) | -19.4 | 35.8
GCATCACGAAAGTGGTGC (((.(((....))).))) | -37.8 | 64.3
GTACATCGAAAGATTAC (((.(((....)))))) | -20.3 | 32.1
GCCAGAGGAAACTCCGGC (((.(((....))).))) | -24.4 | 45.6
GCATGCGAAAGCATCTGC ((((((....)))..))) | -13.4 | 47
GTCCTCGAAAGAGCAGAC ((((((....)))..))) | -19.8 | 30.1
GCCGAACGAAAGTTGGC (((.(((....)))))) | -32.3 | 57.2
GATCCGGGAAACTGGGTC ((.((.(....).)).)) | -30.1 | 40
GTCTTGACGAAAGTCGAC (((..(((....)))))) | -11 | 35.5
TTCCTGAAAAGGAA (((((....))))) | -15 | 39.9
GAGGCCCGAAAGGGCTC (((.(((....)))))) | -9.95 | 57.9
GATTTGACGAAAGTCATC (((..(((....)))))) | -8.24 | 27.3
GCCTTCGAAAGAAAAGGC ((((((....)))..))) | -27.7 | 45.7
GATCGTGCCAACGATC ((((((....)))))) | -29.7 | 66.6
GGGTACGGAAACGCACCC ((((.((....)).)))) | -49.4 | 52.3
GTGAACGAAAGTTGACAC ((((((....)))..))) | -18.6 | 34.8

Sequence | folding enthalpy [1] [kcal/mol] | Tm [2] [°C]
GCAGCGGGAAACCACCGC ((.(.((....)).).)) | -14.2 | 39.8
GTCAGCGAAAGCTCGAC ((((((....))).))) | -19.8 | 48
GATCGTAGGAACGATC ((((((....)))))) | -30.9 | 52.4
GATCTATTAGTAGATC ((((((....)))))) | -33.8 | 44.4
TCGAAGAAATTCGA (((((....))))) | -11.1 | 38.7
GCGTACGAAAGTAAGCGC ((((((....)))..))) | -30.9 | 56.8
GATATGGGAAACTATATC (((((.(....).))))) | -23.2 | 33.8
GCAGGGCGAAAGCCACGC ((..(((....)))..)) | -15.2 | 52.2
GATCTATTGTTAGATC ((((((....)))))) | -35.9 | 42.5
GCAGGGCGAAAGCAATGC (((..((....))..))) | -24.1 | 59.9
GCACAGGGAAACCTATGC (((.(((....))).))) | -24.2 | 37.1
TGCTCGAAAGAGCA (((((....))))) | -17.9 | 67.7
GTCCCCGAAAGGGCCGAC ((((((....)))..))) | -12.1 | 33
GATCAGTCCACTGATC ((((((....)))))) | -37.6 | 54.3
GCAAACCGAAAGGTATGC (((.(((....))).))) | -37.5 | 53.4
GCATAGCGAAAGCTGTGC (((.(((....))).))) | -50.8 | 59.9
GATCGTTAGAACGATC ((((((....)))))) | -34.7 | 55.2
GTTTCCGGAAACAGAAAC (((((.(....).))))) | -13.2 | 35.1
GCCAATGGAAACATTGGC (((((((....))))))) | -38.3 | 67.8
GAACGCCCGAAAGGGTTC (((..(((....)))))) | -10.8 | 30.3
GCAAATGGAAACATCTGC (((.(((....))).))) | -20.3 | 33
GCGCAACGAAAGTTTCGC (((.(((....))).))) | -43 | 52.9
GATCCACTCGTGGATC ((((((....)))))) | -45.8 | 63.2
